Source: PubChem (several laboratories)
M18AAP inhibitor – PfM18AAP enzyme inhibition; recombinant PfM18AAP, H-Glu-NHMec fluorogenic cleavage; 290,000 tested, 1.2% active; inhibition, % at 7.35 µM;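 active = inhibition above the campaign mean inhibition over all tested compounds plus 3 SD, cut at about 28% in these data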
ALR H2O2 inh – human ALR oxidase inhibition via reduced H2O2. purified ALR, DTT oxidation, H2O2 HRP-luminol luminescence. inhibition, % (test concentration not listed). 290,000 tested, 3.8% active;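 active = mean replicate inhibition above about 79%, with every replicate also reaching it, limit read from the data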
Target sequence (P55789 whole entry, looked up): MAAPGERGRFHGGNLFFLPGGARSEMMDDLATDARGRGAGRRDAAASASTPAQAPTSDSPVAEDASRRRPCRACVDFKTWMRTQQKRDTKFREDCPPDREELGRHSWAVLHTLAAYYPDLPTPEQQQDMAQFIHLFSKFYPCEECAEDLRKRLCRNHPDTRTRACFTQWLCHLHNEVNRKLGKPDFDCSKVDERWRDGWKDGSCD
ZTA DNA inh – ZTA (EBV) inhibition in EBNA-1 counter-screen | ZTA-DNA binding, fluorescence polarization | inhibition, % at 11 µM | 320,000 tested, 0.15% active | AID 2234; in the data active = inhibition above about 33%
Target sequence (P03206 whole entry, looked up): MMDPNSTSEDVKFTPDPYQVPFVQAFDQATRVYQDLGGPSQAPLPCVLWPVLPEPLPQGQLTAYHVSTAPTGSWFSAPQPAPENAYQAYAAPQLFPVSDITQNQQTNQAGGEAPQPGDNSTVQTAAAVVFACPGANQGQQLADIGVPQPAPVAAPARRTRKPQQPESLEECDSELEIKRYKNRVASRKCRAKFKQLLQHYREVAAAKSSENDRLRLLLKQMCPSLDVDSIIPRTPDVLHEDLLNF
HCV core dimer – HCV core protein dimerization inhibition | TR-FRET GST/Flag-core106 dimerization, 1536-well | inhibition, % at 5 µM | 300,000 tested, 0.33% active | AID 1899;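 active = inhibition above the mean of all tested compounds plus 3 SD, set per screening campaign, cut at about 45% in these data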
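Material: Tagged HCV core106 pair (GST and Flag) | Amount: GST-core106 13.5 nM, Flag-core106 17 nM | Medium: KF-containing HEPES buffer, pH 7.45, DTT, CHAPS, BSA | Reagent: Eu donor and XL665 acceptor anti-tag antibodies | Schedule: 4 h at 22.5 °C | Technique: Time-resolved FRET, ex 340 nm, em 617 and 671 nm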
EBNA-1 inh – blocks EBNA-1 binding to DNA | AID 1950 | EBNA-1 DNA binding, fluorescence polarization | inhibition, % at 14.8 µM | 300,000 tested, 0.34% active; in the data active = inhibition above about 28%
HCV NS3 hel inh – blocks Hepatitis C virus NS3 helicase unwinding. AID 1800. 290,000 tested, 0.56% active. inhibition, % at 10.9 µM. NS3 helicase DNA unwinding, Cy5 molecular beacon fluorescence;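 active = inhibition above the mean of all tested compounds plus 3 SD, set per campaign, cut at about 35% in these data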
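Control set: DMSO versus 110 µM thioflavine S; Material: NS3 helicase fragment of HCV; Measured by: Cy5 fluorescence at 0 and 60 min, beacon hairpin quenching; Read-out basis: percent inhibition from t60/t0 fluorescence ratio; Times: reaction time 60 min, 25 °C; Repeats: single replicate; Compound dosing: single dose, 10.9 µM nominal final, DMSO 0.8% final.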
NS3 helicase cf – HCV NS3 helicase inhibition, confirmation assay; shares compounds with HCV NS3 hel inh; inhibition, % at 10.9 µM; 1,600 tested, 31% active; NS3 helicase DNA unwinding, Cy5 molecular beacon fluorescence; AID 1943;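 active = inhibition above the mean of all tested compounds plus 3 SD, cutoff set per campaign, cut at about 36% in these data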
DNA FID counter – displaces DNA intercalator in HCV helicase counter-screen | shares compounds with HCV NS3 hel inh | DNA fluorescent intercalator displacement, fluorescence | inhibition, % at 7.9 µM | 1,600 tested, 4% active | AID 1945; in the data active = inhibition above about 37%;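 also: higher means more displacement of ethidium bromide from the DNA hairpin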
FID counter DR – counter-screen for HCV NS3 helicase inhibitors: DNA intercalator displacement dose response; IC50, µM; shares compounds with HCV NS3 hel inh; fluorescent intercalator displacement from DNA, fluorescence; 120 tested, under 10 active; call rule not given here
Large screens that a line does not name were inactive (follow-up assays come after a bar, where shown). Compounds with a hit are over-represented: about 5.2% of the library has one in this group of screens.

COc1ccc(OC)c(NC(=O)Nc2nnc(N3CCCCC3C)s2)c1 (centres undefined)	HCV NS3 hel inh 38.6 | NS3 helicase cf inactive | DNA FID counter inactive
CC1=Nc2ccccc2/C1=C/c1c(N)n2c(S(=O)(=O)CC(C)C)nsc2nc1=O	HCV NS3 hel inh 36.1 (no result: ALR H2O2 inh, ZTA DNA inh, HCV core dimer, EBNA-1 inh) | NS3 helicase cf 54.3 | DNA FID counter inactive
Cc1c[n+](CC(=O)c2ccccc2)cs1	none
O=C1c2ccccc2C(Nc2ccc(S(=O)(=O)N3CCCCC3)cc2)N1Cc1ccco1 (centres undefined)	none
O=C(CSc1ccc(Br)c2cccc(Cl)c12)Nc1ccc(S(=O)(=O)Nc2nccs2)cc1	HCV NS3 hel inh 38.3 | NS3 helicase cf 38.0 | DNA FID counter inactive
COc1ccccc1C(=O)NCC(=O)OCC(=O)N(CC(C)C)c1c(N)n(Cc2ccccc2)c(=O)[nH]c1=O	none (no result: M18AAP inhibitor, HCV NS3 hel inh)
COc1ccc(C(=O)NCc2ccc3c(c2)OCO3)cc1	none
CC1(C)Cc2c(C#N)c(NCCc3ccccc3)nc(-c3ccco3)c2CO1	HCV NS3 hel inh 40.2 | NS3 helicase cf 62.9 | DNA FID counter inactive | FID counter DR inactive
Nc1c(C(=O)NCC2CCCO2)sc2nc3c(c(-c4ccco4)c12)CC/C3=C\c1ccco1 (centres undefined)	HCV NS3 hel inh 51 (no result: ALR H2O2 inh, ZTA DNA inh, HCV core dimer, EBNA-1 inh) | NS3 helicase cf 88 | DNA FID counter inactive | FID counter DR inactive
C=CCn1c(SCCC)nc2sc3c(c2c1=O)CCc1ccccc1-3	HCV NS3 hel inh 60.2 | NS3 helicase cf inactive | DNA FID counter inactive
CCCCC(=O)NC(=S)Nc1cc(C(=O)O)ccc1Cl	HCV NS3 hel inh 54.6 (no result: ALR H2O2 inh) | NS3 helicase cf inactive | DNA FID counter inactive
CCn1ncc(S(=O)(=O)Nc2cc(Cl)ccc2C)c1C	none
CCCn1c(C(O)c2cccc(OC)c2)nc2ccccc21 (centres undefined)	HCV NS3 hel inh 41.9 (no result: ALR H2O2 inh, ZTA DNA inh, HCV core dimer, EBNA-1 inh) | NS3 helicase cf inactive | DNA FID counter inactive
Cc1ccc(NC(=O)Cn2nnc(C(=O)NCc3ccc(Cl)cc3)c2N)cc1F	none
CNC(C)C#Cc1ccc2sc3cccc(OC)c3c(=O)c2c1 (centres undefined)	HCV NS3 hel inh 38.6 (no result: ALR H2O2 inh) | NS3 helicase cf inactive | DNA FID counter inactive
C=CCN(c1ccc(C(=O)NCCN2CCOCC2)cc1)S(C)(=O)=O	none (no result: ALR H2O2 inh)
O=C(Cc1ccccc1F)Nc1cccc(S(=O)(=O)N2CCOCC2)c1	none (no result: M18AAP inhibitor, ZTA DNA inh, HCV core dimer, EBNA-1 inh, HCV NS3 hel inh)
CN1c2ccccc2C(C)(C)C12C=Nc1c(cc(N3CCOCC3)c3ccccc13)O2 (centres undefined)	none (no result: ALR H2O2 inh, ZTA DNA inh, HCV core dimer, EBNA-1 inh)
O=C(Cc1ccccc1Cl)Nc1ccc(S(=O)(=O)Nc2nccs2)cc1	none
O=C1NC(=Nc2ccccc2)S/C1=C\C=C\c1ccco1	HCV NS3 hel inh 43.8 | NS3 helicase cf inactive | DNA FID counter inactive
CCc1ccc(CN(C(=O)c2ccco2)C2CCS(=O)(=O)C2)cc1 (centres undefined)	none
Cc1ccc(C2=CSC3=NCCN23)c(C)c1	none
COc1ccc(-c2c(C#N)c(SCC(=O)c3cc4ccccc4oc3=O)nc(C)c2C(=O)Nc2ccccc2)cc1	HCV NS3 hel inh 52.4 | NS3 helicase cf inactive | DNA FID counter inactive
CCOC(=O)C1=C(c2ccccc2)N=c2s/c(=C\c3ccco3)c(=O)n2C1c1cccs1 (centres undefined)	HCV core dimer 68.9, HCV NS3 hel inh 47.6 | NS3 helicase cf inactive | DNA FID counter inactive
CCOc1ccc(OCC)c(NC(=O)C2CCN(S(=O)(=O)c3cccc4nonc34)CC2)c1	none
COc1ccc(CCNC(=O)/C=C/c2ccco2)cc1	HCV NS3 hel inh 41.4 | NS3 helicase cf inactive | DNA FID counter inactive
C=CCOc1ccc(CNCCO)cc1OCC	none (no result: ALR H2O2 inh)
CC(C)CN=Cc1c(O)c([N+](=O)[O-])cc2oc3c(c12)CCCC3	HCV NS3 hel inh 45.8 | NS3 helicase cf inactive | DNA FID counter 62.6
C=CCn1c(-c2cccc(OCC)c2)n[nH]c1=S	none
Cc1ccc(C)c(NC(=S)c2ccc3ccccc3n2)c1	none (no result: ALR H2O2 inh)
CCOC(=O)c1ccc(N(C(=O)CNC(=O)c2ccco2)C(C(=O)NCC2CCCO2)c2ccc(OC)c(OC)c2)cc1 (centres undefined)	HCV NS3 hel inh 50.9 | NS3 helicase cf inactive | DNA FID counter inactive
N#C/C(=C(\O)c1cc(Cl)sc1Cl)c1nc2ccccc2[nH]1	HCV NS3 hel inh 42.9 | NS3 helicase cf inactive | DNA FID counter inactive
O=C(CSCc1cc(=O)n2ccsc2n1)Nc1ccc(F)cc1	none
Cc1occc1C(=O)Nc1c(Cl)cccc1Cl	none
O=C(Nc1ccccc1O)c1cc2cc(Br)ccc2oc1=O	HCV NS3 hel inh 42.9 | NS3 helicase cf inactive | DNA FID counter inactive
CC(C)C[C@H](NC(=O)[C@H](Cc1ccccc1)n1c(=O)[nH]c2ccccc2c1=O)C(=O)N1CCC[C@@H]1C(=O)O	HCV NS3 hel inh 39.0 | NS3 helicase cf inactive | DNA FID counter inactive
Cc1cccc(N/C(N)=N/c2nc(C)c(Cc3ccccc3)c(=O)[nH]2)c1	none
NC(=O)c1cc(NC(=O)CCNS(=O)(=O)c2cccc(C(F)(F)F)c2)cc(C(N)=O)c1	none
Cc1cccc(NC(=O)CN2C(=O)N/C(=C\c3cccn3-c3cccc(C(=O)O)c3)C2=O)c1	HCV NS3 hel inh 36.8 | NS3 helicase cf inactive | DNA FID counter inactive
CC(=O)N(C)c1ccc(NC(=O)N2CCOCC2)cc1	none
Cc1ccc(-n2nnc3c(=O)n(CC(=O)c4ccccc4)cnc32)cc1	none
COc1cc(/C=C2\SC(=S)N(C(C(=O)O)c3ccccc3)C2=O)ccc1O (centres undefined)	HCV NS3 hel inh 43.3 (no result: ALR H2O2 inh) | NS3 helicase cf 74.6 | DNA FID counter inactive
COc1ccccc1NC(=O)CSc1nccc(-c2ccco2)n1	none (no result: M18AAP inhibitor, HCV core dimer, EBNA-1 inh, HCV NS3 hel inh)
CCOc1ccccc1NC(=O)C(=O)CC(=O)c1ccc(OC)cc1	HCV NS3 hel inh 37.1 | NS3 helicase cf inactive | DNA FID counter inactive
CC1CCCC2(C1)NC(=S)c1c(sc3c1CCCC3)N2 (centres undefined)	HCV core dimer 52.7, HCV NS3 hel inh 36.4 | NS3 helicase cf inactive | DNA FID counter inactive
NC(=S)N/N=C/c1ccc2cccc(OCc3ccccc3)c2n1	M18AAP inhibitor 43.5, HCV NS3 hel inh 38.7 | NS3 helicase cf inactive | DNA FID counter inactive
COc1ccc(C)cc1NCc1cc(=O)oc2cc(-c3ccccc3)c(O)cc12	HCV NS3 hel inh 49 (no result: ALR H2O2 inh) | NS3 helicase cf inactive | DNA FID counter inactive
CC1(C)CC(=O)C/C(=N/Nc2nc3ccccc3s2)C1	none (no result: ALR H2O2 inh)
